Assay results as given in ChEMBL document CHEMBL1152757, “Stereoselective synthesis and biological evaluation of syn-1-amino-3-[18F]fluorocyclobutyl-1-carboxylic acid as a potential positron emission tomography brain tumor imaging agent” (Bioorg Med Chem, 2009).

Columns and labels:
Type in all cases: ADME, cell-based
Conditions in all cases: 0.5 h
9L [1] = assay: Drug uptake in rat 9L cells assessed as intracellular accumulation after 30 mins measured per 5 x 10^5 cells by gamma-counter
Outline: (§1)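 9L cells were grown in DMEM with 10% FCS and penicillin/streptomycin, then trypsinized and washed twice in HBSS. About 5 × 10^5 cells received 5 µCi tracer in amino acid-free HBSS for 30 min at 37 °C, without or with 10 mM BCH (L-type inhibitor). Cells were centrifuged and rinsed twice with ice-cold HBSS, then gamma-counted with decay correction. Uptake expressed as % of standard per 5 × 10^5 cells. Triplicates, 1-way ANOVA.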

9L [2] = assay: Drug uptake in rat 9L cells assessed as intracellular accumulation after 30 mins measured per 5 x 10^5 cells by gamma-counter in presence of alanine-cysteine-serine
Outline: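 9L rat gliosarcoma cells were grown in DMEM with 10% fetal calf serum and penicillin/streptomycin at 37 °C under 5% CO2, trypsinized and washed in HBSS. About 5 × 10^5 cells were incubated with 5 µCi tracer in amino-acid-free HBSS with 10 mM ACS (equimolar Ala/Cys/Ser) for 30 min at 37 °C, run in triplicate. Cells were centrifuged and rinsed twice with ice-cold HBSS, then gamma counted with decay correction. Results are % of standard per 5 × 10^5 cells.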

9L [3] = assay: Drug uptake in rat 9L cells assessed as intracellular accumulation after 30 mins measured per 5 x 10^5 cells by gamma-counter in presence of 2-aminobicyclo[2.2.1]-heptane-2-carboxylic acid; outline: as §1

Drug uptake (9L [1]): 12.3 %ID
Drug uptake (9L [2]): 0.18 %ID
Drug uptake (9L [3]): 2.9 %ID
Structure (SMILES): N[C@]1(C(=O)O)C[C@@H]([18F])C1 [FLUCICLOVINE F18]
